Screening data from PubChem BioAssay.
CHT allo act = CHT positive allosteric modulators, primary screen, cell-based, membrane potential dye, choline EC20; AID 488977, 2010; CHT-expressing cells; stronger effect = higher value; LV-AA mutant CHT in HEK293 cells; 0.49% of 310,000 active; B-score at 10 µM;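 active means initial fluorescence not abnormally high and integrated response B-score, plate-corrected, over 3 SD above library mean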
procasp7 counter = procaspase-7 activators, primary screen, counter-screen for procaspase-3 activator project, biochemical, absorbance, HTS, human | Caspase-7 (Homo sapiens), P55210 | recombinant procaspase-7, Ac-DEVD-pNA absorbance 405 nm; D23A/D198A/D206A triple mutant, cannot self-cleave; scale: DMSO 0, 5 µM enzyme 100 | activation, % at 8.5 µM | 0.093% of 330,000 active | AID 463210, 2010;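 active means percent activation above the screen-wide mean plus 3 SD, cut at about 25% in these data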
Target sequence (P55210 whole entry D23A/D198A/D206A): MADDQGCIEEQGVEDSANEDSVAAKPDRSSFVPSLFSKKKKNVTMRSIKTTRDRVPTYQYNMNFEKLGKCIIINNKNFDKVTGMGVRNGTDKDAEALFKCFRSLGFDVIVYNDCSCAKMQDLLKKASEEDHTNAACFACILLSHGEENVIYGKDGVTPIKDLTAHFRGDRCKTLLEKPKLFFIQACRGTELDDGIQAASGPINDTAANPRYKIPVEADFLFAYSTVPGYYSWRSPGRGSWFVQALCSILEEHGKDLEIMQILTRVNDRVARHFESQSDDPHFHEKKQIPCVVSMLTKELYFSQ
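Replicates: singlicate. Assay system: Procaspase-7 triple mutant (PC-7 D3A). Signal: 405 nm absorbance of p-nitroaniline. Times: 1 h preincubation, 2 h reaction. Buffer or medium: Zinc-free HEPES pH 7.4 with 300 mM NaCl, 0.01% Triton X-100. Also added: DEVD-pNA substrate. Benchmarks: DMSO wells as 0%, DMSO with 5 µM added PC-7 as 100%.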
proCasp3 act = activators of human procaspase-3 D3A mutant, primary screen, biochemical, absorbance, PC-3 D3A mutant, single concentration; Caspase-3 (Homo sapiens), P42574; recombinant procaspase-3 D3A, Ac-DEVD-pNA absorbance 405 nm; activation, % at 8.5 µM; 0.11% of 330,000 active; AID 463141, 2010;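 active means activation above the mean of all tested compounds plus 3 SD, cut at about 21% in these data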;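 further: 0% = DMSO alone and 100% = DMSO wells spiked with extra 5 µM PC-3 D3A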
Target sequence (P42574 whole entry D9A/D28A/D175A): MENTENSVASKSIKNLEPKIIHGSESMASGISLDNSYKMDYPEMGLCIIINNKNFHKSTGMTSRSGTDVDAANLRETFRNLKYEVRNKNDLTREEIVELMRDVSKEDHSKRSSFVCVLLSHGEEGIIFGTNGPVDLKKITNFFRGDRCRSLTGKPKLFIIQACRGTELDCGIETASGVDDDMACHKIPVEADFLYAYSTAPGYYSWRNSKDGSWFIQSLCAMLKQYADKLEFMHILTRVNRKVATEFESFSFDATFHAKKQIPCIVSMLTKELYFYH
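Assay system: Autoprocessing-dead procaspase-3 D3A mutant enzyme; also added: Ac-DEVD-pNA; doses: one concentration, 8.5 µM nominal, 0.8% DMSO; times: 1 h compound preincubation, 2 h substrate hydrolysis at 25 °C; technique: 405 nm absorbance of p-nitroaniline, reads at 0 and 120 min; measure: % activation between DMSO and enzyme-spiked controls; repeats: single replicate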
CHT block = inhibitors of human choline transporter CHT; High affinity choline transporter 1 (Homo sapiens), Q9GZV3; CHT-expressing cells, membrane potential dye, choline response; stronger effect = lower value; B-score at 10 µM; 0.86% of 310,000 active; AID 488975, 2010;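 active means B-score over 3 SD under the library average, and starting fluorescence ratio not unusually high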;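 further: choline stimulus applied at its EC90 after an EC20 pre-addition; B-score computed on integrated fluorescence ratio after choline addition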
CHT activ conf = CHT activators, confirmation, cell-based, membrane potential dye, duplicate; shares compounds with CHT allo act; CHT-expressing cells, membrane potential dye fluorescence (FDSS); % of choline EC20–EC90 response window; HEK293 expressing CHT LV-AA mutant; choline added at its EC20; activation, % at 10 µM; 91% of 2,500 active; AID 504833, 2011;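 active means primary screen active, with duplicate mean activation above negative control mean plus 3 SD, cut at about 11% in these data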
HEK293 MP dye = membrane potential response in parental HEK293 cells, counter-screen for CHT activator project, cell-based, membrane potential dye; shares compounds with CHT allo act; membrane potential dye fluorescence (FDSS); measured after EC20 choline addition; ratio readout change at 10 µM, hits read low; 62% of 2,500 active; AID 623908, 2012;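 active means duplicate-averaged ratio beyond 3 SD from buffer wells, up or down, though filed actives are nearly all decreases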
Numbers without * were called inactive; i = inactive; nt = no result shown. A selection: hits, their analogues and other compounds. The true share with any hit is near 1.3%.

SMILES	CHT allo act	procasp7 counter	proCasp3 act	CHT block	CHT activ conf	HEK293 MP dye
COc1ccc(CN(C(=O)c2ccc(C)cc2)C2CCS(=O)(=O)C2)cc1 (stereo unspecified)	i	3	0	i	nt	nt
O=C(Nc1ccccc1C(=O)NCCCN1CCOCC1)c1cccc([N+](=O)[O-])c1	6.3*	0	3	i	50*	-59*
Cc1cccc(N2CCN(C(=O)c3ccc(NC4=NC5CS(=O)(=O)CC5S4)cc3)CC2C)c1 (stereo unspecified)	i	5	-5	i	nt	nt
CC(C)OCCCNC(=O)C(Cc1ccccc1)NS(=O)(=O)c1ccc2c(c1)CCC(=O)N2 (stereo unspecified)	i	-1	13	i	nt	nt
Clc1cncc(Cl)c1N/N=C/c1ccncc1	i	8	3	i	51*	-53*
Cc1cc(N2CCOCC2)n2cc(-c3ccccc3)nc2n1	i	7	-5	i	nt	nt
Cc1ccccc1NC(=O)c1ccc(CN2CCc3ccccc3C2)cc1	i	14	-2	i	nt	nt
Cc1nn2c(=O)cc(COC(=O)c3c(F)cccc3Cl)nc2s1	nt	7	7	nt	nt	nt
Cc1cc(NS(=O)(=O)c2ccc(NC(=O)c3cnc4scc(C)n4c3=O)cc2)nc(C)n1	6.2*	-1	15	i	33*	-27*
Cn1cc(CCC(=O)N2CCCC(N3CCN(c4ccccc4F)CC3)C2)cn1 (stereo unspecified)	i	15	6	i	nt	nt
CCOC(=O)C1=C(C)Nc2ccccc2N=C1NC(=O)C(CC)c1ccccc1 (stereo unspecified)	i	-10	-4	i	nt	nt
Cc1cc2c3c(ccc(C)c3n1)N=CN2c1ccccc1	i	-8	-16	i	49*	-60*
COc1cccc(/C=N/NC(=O)c2ccc(=O)n(C)c2)c1OC	6.3*	11	11	i	14*	-32*
CCOC(=O)c1cnc2ccc(C(=O)OC)cc2c1Nc1ccc(C(=O)O)cc1	8.9*	7	4	i	63*	-63*
CCN(CC)CCNC1=NCCn2c1cc1cc(OC)ccc12	8.2*	-4	-4	i	60*	-51*
Cc1ncc(CN2CCCC(C(=O)Nc3ccc(-c4cccc(F)c4)cc3)C2)n1C (stereo unspecified)	i	2	7	i	nt	nt
CCn1cc(C(C)NC(=O)Nc2ccccc2C(=O)OC)c(C)n1 (stereo unspecified)	i	-5	2	i	nt	nt
Cc1ccc(NC(=O)CSCC(=O)Nc2cc(Cl)ccc2N2CCOCC2)cc1	i	4	2	i	nt	nt
COc1cc(C(=O)OCCCN2CCCN(CCCOC(=O)c3cc(OC)c(OC)c(OC)c3)CC2)cc(OC)c1OC	9.1*	-9	0	i	44*	-31*
Cc1[nH]ccc2c1[nH]c1cc(=O)ccc12	i	16	18	i	50*	-49*
Cc1c(C(=O)N(C)C2CC(C)(C)NC(C)(C)C2)oc2c(F)cccc12	i	-9	5	i	nt	nt
O=C(NNc1ccc(Cl)cc1)C1CCC1	i	-1	3	i	14*	i
CC(Cc1ccc(Cl)cc1)N1CCC(n2nccc2NC(=O)C2CCCC2)CC1 (stereo unspecified)	i	-5	-2	i	nt	nt
Cc1ccc2nc(N=C(N)N)nc(C)c2c1	i	-7	1	i	56*	-55*
Cc1ccc(S(=O)(=O)N(C)C)cc1NC(=S)NC(=O)C12CC3CC(CC(C3)C1)C2	i	-6	1	i	3	i
SMILES	CHT allo act	procasp7 counter	proCasp3 act	CHT block	CHT activ conf	HEK293 MP dye
CCOC(=O)CSc1nc2sc3c(c2c(=O)n1C1CCCCC1)CCN(C)C3	8.1*	-3	0	i	27*	-29*
CC(C)(C)OC(=O)NC(CNCc1ccccc1)Cc1ccccc1 (stereo unspecified)	i	2	10	i	nt	nt
O=C(O)c1ccc2c(c1)C(=O)N(c1cccc3ccccc13)C2=O	i	5	0	i	nt	nt
O=S(=O)(Cc1cc(Oc2ccccc2)nc(-c2ccccc2)n1)c1ccccc1	i	8	3	i	nt	nt
N#CCSc1ncnc2ccccc12	i	-1	6	i	nt	nt
CN(CCOc1ccccc1)C(=O)c1ccc(Cl)c(S(=O)(=O)N2CCCCC2)c1	nt	-6	-4	nt	nt	nt
Cc1nn(C)cc1/C=C/C(=O)c1ccc(O)cc1	i	9	-4	i	nt	nt
O=C1CCN(Cc2ccccc2)CCN1[C@H](COc1ccccc1)Cc1ccccc1	6.7*	5	-3	i	24*	i
Cc1noc(C)c1COc1ccc(C(=O)N2CCN(S(=O)(=O)c3cccc(F)c3)CC2)cc1	nt	8	0	nt	nt	nt
CN(C)c1ccc2c3c(ccc(N(C)C)c13)C(=O)OC2	7.3*	-7	4	i	80*	-96*
CC(C)Cc1ccc(C(C)C(N)=NCCc2ccccc2)cc1 (stereo unspecified)	13*	nt	nt	i	6	i
COc1cccc(CNC(=O)CN2c3cccc4cccc(c34)S2(=O)=O)c1	i	-6	-11	i	nt	nt
Cc1cccc(OCC(O)CN2CCNCC2)c1 (stereo unspecified)	i	1	-1	i	nt	nt
COc1cc(C(=O)Nc2sc3c(c2C(=O)NCc2ccco2)CCCC3)cc(OC)c1OC	7.6*	-18	-9	i	8	i
O=C(CSc1nc2ccccc2c(=O)[nH]1)Nc1ccccc1C(F)(F)F	i	-1	6	i	nt	nt
Cc1cc(=O)oc2cc(OCCCC[n+]3ccccc3)ccc12	i	-5	-9	i	62*	-38*
NC(N)=N/N=C/c1ccc2cccc(OCc3ccccc3)c2n1	6.3*	2	-21	i	14*	i
Cc1cccc(OCc2n(CC(=O)OC3CC(C)CCC3C(C)C)c3ccccc3[n+]2C)c1 (stereo unspecified)	9.3*	2	3	i	41*	i
Cc1ccccc1S(=O)(=O)Nc1nc2ccccc2nc1NCCO	i	3	2	i	nt	nt
CCCCCCCn1c2c(c(=N)c3ccccc31)CCC2	17*	-2	-1	i	75*	-43*
CCCc1c(CC)c(=N)c2ccccc2n1C	7.5*	-2	-1	i	64*	-58*
CC1CN(C2=Nc3cccc4cccc2c34)CC(C)O1 (stereo unspecified)	i	-14	-8	i	58*	-56*
Cc1ccc2c(c1)c1c3n2CCN=C3CCC1	i	1	-2	i	nt	nt
